We go through eleven compounds from ChEMBL document CHEMBL5107994, “Biphenyl scaffold for the design of NMDA-receptor negative modulators: molecular modeling, synthesis, and biological activity” (RSC Med Chem, 2022).

The target in experiment [1] is Glutamate NMDA receptor. The experiment can be described thus: Displacement of 3[H]ifenprodil from NMDA receptor in Wistar rat brain membrane incubated for 2 hrs by scintillation counting method. It counts as cell membranes. In a few lines: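 Rat hippocampal membranes prepared in HEPES/Tris pH 7.6 buffers with repeated EDTA washes, stored in liquid nitrogen. Incubated with [3H]-ifenprodil (40 nM working-solution aliquot) for 2 h at room temperature. Nonspecific binding measured with 10 μM unlabeled ifenprodil. Test compounds over 10^-8 to 10^-3 M. Filtration on polyethyleneimine-soaked GF/B filters, then scintillation counting. Each concentration run in triplicate and averaged.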

For experiment [2], the target named is T1, Glutamate NMDA receptor (Rattus norvegicus) (UniProt P35439+Q00959+Q00960+Q00961+Q62645+Q8VHN2+Q9R1M7). Nature of the experiment: Negative allosteric modulator activity at NMDA receptor in Wistar rat hippocampal CA1 neuronal membrane assessed as inhibition of NMDA and glycine induced current response by measuring maximum efficacy by whole-cell patch clamp technique. The settings on record: Hippocampal CA1 neurone, filed as negative allosteric modulator. It counts as cell membranes. In a few lines:
(§1)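 Acutely vibrodissociated CA1 pyramidal neurons from 13–18-day male Wistar rats, whole-cell recorded at –80 mV at room temperature. 100 μM NMDA + 10 μM glycine activated the receptors. Steady-state current block was measured across concentrations and fitted with the Hill equation for the concentration-inhibition relationship. At least four experiments, mean ± SD.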
A general note: The patch-clamp technique gives a direct electrical read-out from membranes.

For experiment [3], the target named is Glutamate NMDA receptor. Nature of the experiment: Negative allosteric modulator activity at NMDA receptor in Wistar rat hippocampal CA1 neuronal membrane assessed as inhibition of NMDA and glycine induced current response by whole-cell patch clamp technique. The format is cell membranes. The settings on record: hippocampal ca1 neurone. In a few lines: as §1

In experiment [4] the target is T1, Glutamate NMDA receptor (Rattus norvegicus). Nature of the experiment: Negative allosteric modulator activity at NMDA receptor in Wistar rat hippocampal CA1 neuronal membrane assessed as inhibition of NMDA and glycine induced current response at 30 uM by whole-cell patch clamp technique. It counts as cell membranes. The settings on record: Hippocampal CA1 neurone. In a few lines:
(§2)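 Male Wistar rats, 13–18 d old. CA1 pyramidal neurons isolated from hippocampal slices by vibrodissociation. Whole-cell patch clamp at room temperature, holding potential –80 mV, with 70–80% series-resistance compensation. Currents evoked by 100 μM NMDA plus 10 μM glycine. Percent block of the steady-state current measured at each compound concentration. Means ± SD from at least four experiments.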

Experiment [5] relates to Mus musculus. Nature of the experiment: Antidepressant activity in ICR (CD-1) mouse assessed as decrease in immobility time at 160 mg/kg, po and measured after 1 hr by forced swim test. The format is functional, organism-based. In a few lines: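 Adult male ICR (CD-1) mice, 20–25 g, n=10 per group, dosed orally 1 h before a one-day forced swim test. Solutions were prepared on the day. Each mouse swam 5 min in a cylinder with at least 20 cm of water at 24–26°C, with fresh water per animal, and was videotaped. Total immobility (passive floating) was compared with an […] saline/5% DMSO group by Mann-Whitney U-test.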

Experiment [6] has as its target T1, Glutamate NMDA receptor (Rattus norvegicus). The experiment can be described thus: Negative allosteric modulator activity at NMDA receptor in Wistar rat hippocampal CA1 neuronal membrane assessed as inhibition of NMDA and glycine induced current response at 0.03 uM by whole-cell patch clamp technique. It counts as cell membranes. The settings on record: Hippocampal CA1 neurone. In a few lines:
as §2

The target is the same in experiment [7]. Nature of the experiment: Negative allosteric modulator activity at NMDA receptor in Wistar rat hippocampal CA1 neuronal membrane assessed as inhibition of NMDA and glycine induced current response at 3 uM by whole-cell patch clamp technique. The format is cell membranes. The settings on record: Hippocampal CA1 neurone, filed as negative allosteric modulator. The procedure, abridged: as §2

The target is the same in experiment [8]. The experiment can be described thus: Negative allosteric modulator activity at NMDA receptor in Wistar rat hippocampal CA1 neuronal membrane assessed as inhibition of NMDA and glycine induced current response at 0.3 uM by whole-cell patch clamp technique. The format is cell membranes. The settings on record: Hippocampal CA1 neurone, filed as negative allosteric modulator. In a few lines: as §2

Molecules are shown by their SMILES. The source made the active and inactive calls. The rule behind the calls is not given here. A value given as a limit tells only on which side of the number the result lay.

On to `Oc1cccc(OCC(O)c2ccc(-c3ccccc3)cc2)c1` (configuration not stated), for which the IC50 in experiment [1] turned out to be 30 µM; in experiment [3], 5 µM. In addition, in experiment [2], the Emax was found to be 62%.

On to `CS(=O)(=O)Nc1cccc(NCC(O)c2ccc(-c3ccc(Br)cc3)cc2)c1` (configuration not stated), for which the values for the IC50 in experiment [1] and in experiment [3] were 1 µM and 0.05 µM, respectively. For the same compound, the Emax in experiment [2] amounted to 78%.

Turning to `NC(COc1cccc(O)c1)c1ccc(-c2ccccc2)cc1` (configuration not stated), the IC50 in experiment [1] turned out to be 41 µM; in experiment [3], 5 µM. The Emax in experiment [2] amounted to 65%.

For the compound `Oc1cccc(NCC(O)c2ccc(-c3ccccc3)cc2)c1` (configuration not stated), the values for the IC50 in experiment [1] and in experiment [3] were 4.2 µM and 0.45 µM, respectively. In addition, the Emax in experiment [2] worked out at 72%.

On to `CCNc1cccc(NCC(O)c2ccc(-c3ccccc3)cc2)c1` (configuration not stated), for which the IC50 in experiment [1] was over 100 µM; in experiment [3], over 30 µM. Further, in experiment [4], the inhibition was 10%.

For `CNCCC(Oc1ccc(C(F)(F)F)cc1)c1ccccc1` (configuration not stated), the outcome in experiment [5] was Active.

Turning to `C[C@H]([C@@H](O)c1ccc(O)cc1)N1CCC(Cc2ccccc2)CC1`, the Emax in experiment [2] was 62%.

For `CS(=O)(=O)Nc1cccc(NCC(O)c2ccc(-c3ccccc3)cc2)c1` (configuration not stated), the values for the IC50 in experiment [1] and in experiment [3] were 5.4 µM and 0.1 µM, respectively. Further, the values for the inhibition in experiment [6], in experiment [7] and in experiment [8] were 25%, 76% and 61%, respectively. The Emax in experiment [2] came to 83%.

In the case of `OC(CNc1ccccc1)c1ccc(-c2ccccc2)cc1` (configuration not stated), the half-maximal inhibitory concentration (IC50) in experiment [1] is over 100 µM; in experiment [3], over 30 µM. Moreover, the inhibition in experiment [4] (filed as negative allosteric modulator) was determined as 42%.

Turning to `OC(COc1ccccc1)c1ccc(-c2ccccc2)cc1` (configuration not stated), the values for the IC50 in experiment [1] and in experiment [3] were over 100 µM and over 30 µM, respectively. Further, the inhibition in experiment [4] came out at 37%.

As for `Oc1ccc(OCC(O)c2ccc(-c3ccccc3)cc2)cc1` (configuration not stated), the results for the IC50 in experiment [1] and in experiment [3] were over 100 µM and over 30 µM, respectively. For the same compound, in experiment [4], the inhibition was determined as 36%.

Usually IC50 stands for the concentration that inhibits the measured activity by half. The Emax is the maximal effect, on the per cent scale that the assay sets. For orientation: inhibition means the change of the read-out against control, counted positive when it falls.
